# Screens from PubChem BioAssay.
# G6PDH CS: L. mesenteroides G6PDH inhibitors, counter-screen for G6PDH-coupled screening assays, biochemical, Leuconostoc mesenteroides enzyme; Purified L. mesenteroides G6PDH, diaphorase/resazurin coupled fluorescence, 45 min; inhibition, % at 5 µM; 200,000 tested, 0.12% active; AID 1020, 2008
# L major viab: Leishmania major promastigote growth inhibition, primary screen. Leishmania major promastigotes, resazurin fluorescence viability. inhibition, % at 10 µM. 200,000 tested, 9% active;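 also: promastigotes grown with compound for 44 hours at 28 °C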
# Diaph inh CS: diaphorase inhibitors and chemical oxidizers, primary screen, counter-screen for diaphorase-coupled primary assays, biochemical, uHTS, resorufin fluorescence. diaphorase resazurin-to-resorufin fluorescence, NADH, 16 min; bacterial (C. kluyveri) enzyme, not human. 190,000 tested, 0.69% active. AID 1217, 2008. inhibition, % at 20 µM;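 active = primary screen inhibition at 20 µM above a set limit, cut at about 50% in these data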;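 also: plate controls were DMSO with full reaction for no effect and wells lacking NADH for full effect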
#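 Assay system: diaphorase enzyme from Clostridium kluyveri; Input: enzyme working solution with 0.14 U/mL diaphorase; Timing: 16 min at room temperature; Technique: resorufin fluorescence, excitation 544 nm, emission 590 nm; Benchmarks: positive control minus NADH, DMSO neutral control.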
# Diaphorase act: compounds boosting diaphorase resazurin reduction – biochemical, uHTS, resorufin fluorescence, counter-screen for diaphorase-coupled primary assays, primary screen. Diaphorase/resazurin coupled assay, 16 min; stronger effect = higher value; 1 = vehicle wells, 0 = NADH-free wells. activation factor at 20 µM. 190,000 tested, 0.005% active. AID 1229, 2008;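 active = diaphorase activity raised at least twofold by the compound at 20 µM; inactive = activation factor below 2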
#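 Test system: Clostridium kluyveri diaphorase, purified enzyme; input: enzyme 0.07 U/mL final; buffer or medium: 50 mM HEPES pH 7.4 with 4.542 mM MgCl2, 0.005% Tween 20; also added: 0.114 mM NADH and 0.1 mM resazurin, final amounts; schedule: 16 min enzyme reaction, ambient temperature; technique: fluorescence of resorufin, 544 nm excitation, 590 nm emission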
# WT yeast gro inh: growth inhibition of WT strain, primary screen, mitochondrial fusion inhibitor project, WT and mutant strains, chemical genetic; mitochondrial fusion phenotypic screen; inhibition, % at 10 µM; 190,000 tested, 2.1% active; AID 1362, 2008; in the data active = inhibition above about 58%; tested in S. cerevisiae
# Numbers without * were called inactive; nt = no result shown. Shown are actives, neighbours in structure and some others; about 11% of the full set was active somewhere. Rule as the data show it, unless noted: active = inhibition above about 50%; inactive = the rest.
SMILES,G6PDH CS,L major viab,Diaph inh CS,Diaphorase act,WT yeast gro inh
C#CCN(C)CC/C=C1\c2ccccc2CSc2ccccc21,0,65*,14,0.9,70*
Cc1cccc2cc(C(c3nnnn3Cc3ccccc3)N3CCN(c4ccccc4)CC3)c(=O)[nH]c12 (configuration not stated),9,51*,30,0.7,25
COc1ccc2[nH]c(C)c(C(=O)CN3CCN(C/C=C/c4ccccc4)CC3)c2c1,8,62*,3,1,-15
O=C1N2CCCc3cccc(c32)C12Nc1ccccc1S2 (configuration not stated),18,21,14,0.9,11
CCN(CC)CCNC(=O)c1ccc(NC(=O)c2cn(-c3ccccc3)nc2-c2cccs2)cc1,0,100*,-51,1.5,3
O=c1c(O[C@@H]2O[C@H](CO)[C@H](O)[C@H](O)[C@H]2O)c(-c2ccc(O)c(O)c2)oc2cc(O)cc(O)c12,28,nt,56*,0.4,-3
COc1ccc(C(=O)c2sc3nc(C)cc(-c4cccs4)c3c2N)cc1OC,-2,6,26,0.7,24
Cc1cc(NC(=O)c2sccc2C)n(-c2nc3ccccc3[nH]2)n1,6,31,13,0.9,79*
COC(=O)Nc1ccc(S(=O)(=O)N2CCCCC2C(=O)O)cc1 (configuration not stated),3,1,18,0.8,-1
CN1CCN(c2ccccc2NC(=O)c2cc3ccccc3o2)CC1,-1,68*,2,1,-20
Cn1nc(-c2ccccc2)c(-c2nc(-c3cccc(Cl)c3)no2)c1Cl,7,-5,11,0.9,nt
C#CCNC(=O)C1=C[C@@H](C(C)(C)C)C[C@@H](OCc2ccc(CO)cc2)O1,5,98*,35,0.7,-9
Cc1onc(-c2c(Cl)cccc2Cl)c1C(=O)N1CCN(c2ccccc2)CC1,8,96*,19,0.8,25
Cc1ccc(S(=O)(=O)N2CCC(=O)N(CCOC(=O)Nc3ccc(F)cc3)CC2)cc1,8,2,0,1,7
Cc1ccc(C(=O)OCC(=O)Nc2ccccc2Sc2ccccc2)cc1C,-3,62*,12,0.9,1
COc1ccc(/C=C/CN2CCCC(CO)(Cc3cccc(Cl)c3)C2)cc1 (configuration not stated),10,97*,11,0.9,42
O=C(Cc1nc2ccccc2[nH]c1=O)c1ccccc1,-4,4,3,1,-1
CCNC(=S)N(CCc1c(C)[nH]c2ccc(C)cc12)Cc1cccs1,7,39,26,0.7,71*
Cc1ccc(Cl)c(OCCCCN(C)Cc2ccccc2)c1,-2,91*,21,0.8,10
CC(=O)Nc1ccc(/C(C)=N/Nc2nc(Nc3cccc4ccccc34)nc(N3CCOCC3)n2)cc1,3,58*,5,0.9,28
CCn1c(C)cc(/C=C2/SC(=S)NC2=O)c1C,-27,-9,22,0.8,21
Cn1c(=O)c(=O)n(C)c2cc(S(=O)(=O)NCCOc3ccccc3)ccc21,6,-2,13,0.9,-4
CCOC(=O)c1[nH]c(C)c(C(=O)C(C)C)c1C,7,3,16,0.8,-1
CN(C)/N=C/C=C1\CC/C(=C\c2ccc(Br)cc2)C1=O,-2,77*,10,0.9,9
Cc1ccc(OCC(O)CN2CCN(Cc3ccc4c(c3)OCO4)CC2)c(C)c1 (configuration not stated),2,87*,8,0.9,50
SMILES,G6PDH CS,L major viab,Diaph inh CS,Diaphorase act,WT yeast gro inh
CC(=O)Nc1cccc(NC(C)=C(C#N)C#N)c1,4,1,10,0.9,-3
CCc1nc(C)cn1S(=O)(=O)c1cc(C)c(OC)c(C)c1C,-2,93*,22,0.8,4
Cc1ccc2nc(SCC(=O)NCc3cccs3)[nH]c2c1,0,4,8,0.9,4
COc1ccccc1NC(=O)CN1CCN(c2ccccc2OC)CC1,16,4,29,0.7,10
CCOC(=O)c1c(NC(=O)C(C)NCc2ccco2)sc2c1CCC(C)C2 (configuration not stated),-4,31,21,0.8,15
Cc1c(Br)cc(C(=O)NCCCN2CCOCC2)c(C)c1C,9,61*,-4,1,0
Cc1ccc(S(=O)(=O)Nc2ccc(Cl)cc2C(=O)c2ccc(F)cc2)cc1,-5,14,13,0.9,51
O=C(CSc1nnc(CCCN2C(=O)c3cccc4cccc(c34)C2=O)n1-c1ccccc1)N1CCN(CCO)CC1,-13,-1,59*,0.4,11
CCC(Cc1ccccc1)NC(=O)CSc1ccsc1[N+](=O)[O-] (configuration not stated),7,-2,0,1,-2
O=C(O)c1ccc(N2CC3CC(C2)c2cccc(=O)n2C3)c(NS(=O)(=O)c2cccc(C(F)(F)F)c2)c1 (configuration not stated),0,-4,11,0.9,11
CN1CCN(c2ccccc2NC(=O)c2ccc(N3CCCC3)c([N+](=O)[O-])c2)CC1,-4,65*,-2,1,15
O=C(NCCc1c[nH]c2ccccc12)C(=O)Nc1ccccc1,-1,-5,6,0.9,1
CC(NC(=O)C(c1ccccc1)c1ccccc1)C(=O)O (configuration not stated),14,-5,9,0.9,-11
c1ccc(C2=Nc3ccccc3OC2)cc1,2,69*,20,0.8,1
CN(C)S(=O)(=O)c1ccc(C(=O)Nc2cc(S(=O)(=O)Nc3ccccc3Cl)ccc2N2CCCCC2)cc1,6,37,17,0.8,-9
Nc1nc(-c2cccnc2)nc2sc3c(c12)CCCC3,32,7,28,0.7,5
CCOC(=O)c1cc2sccc2n1CC(=O)c1ccc2c(c1)OCCO2,-7,6,27,0.7,10
COc1ccc(C2CC(c3cccs3)=NN2C(=O)CSc2nc3c(cnn3-c3ccccc3)c(=O)[nH]2)cc1 (configuration not stated),12,85*,24,0.8,-11
CC1=NN(C(N)=S)C(=O)C1N=Nc1ccccc1 (configuration not stated),9,21,0,1,70*
COC(=O)[C@@]1(Cc2ccc(OC)cc2)[C@H]2c3cc(C(=O)N(C)C)n(CCSCCO)c3C[C@H]2CN1C(=O)c1ccccc1,12,65*,2,1,23
CCN(CC)C(=O)C(C)OC(=O)COc1ccc(Cl)cc1Cl (configuration not stated),8,58*,8,0.9,12
Cc1ccc(C)c(N2CCN(CC3CC=CCC3)CC2)c1 (configuration not stated),-3,87*,3,1,22
Cc1c(Cl)cccc1NC(=S)NN1CCOCC1,-4,-5,12,0.9,-25
O=C(Cc1ccc(Cl)c(Cl)c1)Nc1ccc2[nH]c(=O)[nH]c2c1,-1,-14,-1,1,-19
Cc1cc(C)c2cc(CN(Cc3cccnc3)C(=O)c3ccc(F)cc3)c(Cl)nc2c1,5,98*,16,0.8,37
